# Measured values gathered from unrelated publications.
# Lines come from different studies, so protocols differ.
SMILES,target or system,assay,system,conditions,endpoint,result
Cc1cc(O)cc(Nc2nnc(-c3n[nH]c4ccc(C)cc34)s2)c1,Staphylococcus epidermidis,microbial growth,ATCC12228,,MIC,201 µg/mL
COC(=O)CNC(=O)C(=O)OC,OCI-Ly1,"cell growth or viability, ATP luminescence",,"1 µM, 5 days",viability,146%
O=C(NC1CCCCC1)c1ccc(-c2nc3ccc4[nH]ncc4c3c3c2CCCC3)cc1,K562,"cell growth or viability, resazurin",,72 h,GI50,> 10 µM
O=C(Nc1ccc(Cl)cc1)C1CCCN(C(=O)c2cc(C(F)(F)F)cc(C(F)(F)F)c2)C1 (racemic),OCI-Ly1,"cell growth or viability, ATP luminescence",,"1 µM, 5 days",viability,161%
CCCCCCCCCCCCCCCCCCOc1ccccc1CC(=O)OCCC[N+](C)(C)C,HOP-92,"cell growth or viability, SRB",,10 µM,inhibition,60.4%
O=C(CCCCCCSc1ccc2ccccc2c1)NO,OCI-Ly1,"cell growth or viability, ATP luminescence",,"0.5 µM, 5 days",viability,173%
CCCCCCCCCCCCCCCCCCOc1cccc(CC(=O)OCC[N+]2(C)CCCC2)c1,HOP-92,"cell growth or viability, SRB",,10 µM,inhibition,30%
CN[C@H](CC(C)C)C(=O)N[C@H]1C(=O)N[C@@H](CC(N)=O)C(=O)N[C@H]2C(=O)N[C@H]3C(=O)N[C@H](C(=O)N[C@H](C(=O)O)c4cc(O)cc(O)c4-c4cc3ccc4O)[C@H](O)c3ccc(c(Cl)c3)Oc3cc2cc(c3O[C@@H]2O[C@H](CO)[C@@H](O)[C@H](O)[C@H]2O[C@H]2C[C@](C)(N)[C@H](O)[C@H](C)O2)Oc2ccc(cc2Cl)[C@H]1O,Staphylococcus epidermidis,"microbial growth, broth dilution",,clinical isolate,MIC90,2 µg/mL
O=C(NO)c1ccc(CC(=O)N(CCO)c2ccccc2)cc1,OCI-Ly1,"cell growth or viability, ATP luminescence",,"1 µM, 5 days",viability,74.7%
CCCCCCCCCCCCCCCCCCOc1cccc(CC(=O)OCC[N+]2(C)CCOCC2)c1,HOP-62,"cell growth or viability, SRB",,10 µM,inhibition,9.38%
C=C[C@]1(C)C[C@@H](OC(=O)CS[C@@H]2C[C@H]3CC[C@@H](C2)N3C)[C@]2(C)[C@H](C)CC[C@]3(CCC(=O)[C@H]32)[C@@H](C)[C@@H]1O,Staphylococcus epidermidis,microbial growth,MRSE,clinical isolate,MIC90,0.0625 µg/mL
CC[C@H]1OC(=O)[C@H](C)[C@@H](O[C@H]2C[C@@](C)(OC)[C@@H](O)[C@H](C)O2)[C@H](C)[C@@H](O[C@@H]2O[C@H](C)C[C@H](N(C)C)[C@H]2O)[C@](C)(O)C[C@@H](C)CN(C)[C@H](C)[C@@H](O)[C@]1(C)O,Staphylococcus epidermidis,microbial growth,ATCC12228,,MIC,< 98 µg/mL
CCCCCCCCCCCCCCCCCCOc1ccc(CC(=O)OCCC[N+](C)(C)C)cc1,HOP-92,"cell growth or viability, SRB",,10 µM,inhibition,22.1%
Cc1ccc2[nH]nc(-c3nnc(Nc4ccc(O)cc4)s3)c2c1,Staphylococcus epidermidis,microbial growth,ATCC12228,,MIC,140 µg/mL
O=C(CCCCCCC(=O)Nc1ccccc1)NO,OCI-Ly1,"cell growth or viability, ATP luminescence",,"0.5 µM, 5 days",viability,74.3%
CC1(C)S[C@@H]2[C@H](NC(=O)[C@H](N)c3ccccc3)C(=O)N2[C@H]1C(=O)O,Staphylococcus epidermidis,microbial growth,MRSE,clinical isolate,MIC90,> 128 µg/mL
CCCCCCCCCCCCCCCCCCOc1cccc(CC(=O)OCC[N+]2(C)CCCCC2)c1,HOP-92,"cell growth or viability, SRB",,10 µM,inhibition,19%
Cc1ccc2[nH]nc(-c3nnc(Nc4cc(Cl)cc(Br)c4)s3)c2c1,Staphylococcus epidermidis,microbial growth,ATCC12228,,MIC,210 µg/mL
CN(C)CCNC(=O)c1ccc(-c2nc3ccc4[nH]ncc4c3c3c2CC(F)(F)CC3)cc1,K562,"cell growth or viability, resazurin",,72 h,GI50,3.1 µM
CC(=O)OC[C@H]1O[C@@H](n2cnc(N)nc2=O)[C@H](OC(C)=O)[C@@H]1OC(C)=O,OCI-Ly1,"cell growth or viability, ATP luminescence",,"0.1 µM, 5 days",viability,177%
COc1c(N2C[C@@H]3CCCN[C@@H]3C2)c(F)cc2c(=O)c(C(=O)O)cn(C3CC3)c12,Staphylococcus epidermidis,"microbial growth, broth dilution",,clinical isolate,MIC50,0.5 µg/mL
Cc1n[nH]c2ccc3nc(-c4ccc(C(=O)N(C)CCN(C)C)cc4)c4c(c3c12)CCC(F)(F)C4,K562,"cell growth or viability, resazurin",,72 h,GI50,9.1 µM
CCCCCCCCCCCCCCCCCCOc1cccc(CC(=O)OCCC[N+](C)(C)C)c1,HOP-92,"cell growth or viability, SRB",,10 µM,inhibition,22.4%
O=C(/C=C/c1cccc(C(=O)NO)c1)NO,OCI-Ly1,"cell growth or viability, ATP luminescence",,"1 µM, 5 days",viability,72.5%
CCCCCCCCCCCCCCCCCCOc1ccccc1CC(=O)OCC[N+]1(C)CCCC1,HOP-92,"cell growth or viability, SRB",,10 µM,inhibition,67.3%
O=C(Nc1cccc(Br)c1)c1cccc(S(=O)(=O)N2CCCCCC2)c1,OCI-Ly1,"cell growth or viability, ATP luminescence",,"0.1 µM, 5 days",viability,178%
CCc1nc(C(N)=O)c(Nc2ccc(N3CCC(N4CCN(C)CC4)CC3)c(OC)c2)nc1NC1CCOCC1,K562,"cell growth or viability, resazurin",,72 h,GI50,2.3 µM
CC[C@H]1OC(=O)[C@H](C)[C@@H](O[C@H]2C[C@@](C)(OC)[C@@H](O)[C@H](C)O2)[C@H](C)[C@@H](O[C@@H]2O[C@H](C)C[C@H](N(C)C)[C@H]2O)[C@](C)(O)C[C@@H](C)/C(=N\OCOCCOC)[C@H](C)[C@@H](O)[C@]1(C)O,Staphylococcus epidermidis,microbial growth,,clinical isolate,MIC90,64 µg/mL
O=C(NCCc1ccccn1)c1ccc(-c2nc3ccc4[nH]ncc4c3c3c2CCCC3)cc1,K562,"cell growth or viability, resazurin",,72 h,GI50,8.4 µM
CCCCCCCCCCCCCCCCCCOc1ccc(CC(=O)OCC[N+](CC)(CC)CC)cc1,HOP-62,"cell growth or viability, SRB",,10 µM,inhibition,2.95%
O=C(NCCN1CCCCC1)c1ccc(-c2nc3ccc4[nH]ncc4c3c3c2CCCC3)cc1,K562,"cell growth or viability, resazurin",,72 h,GI50,7.5 µM
CC(=O)NC[C@H]1CN(c2ccc(N3CCOCC3)c(F)c2)C(=O)O1,Staphylococcus epidermidis,microbial growth,,clinical isolate,MIC90,2 µg/mL
Cc1ccc2[nH]nc(-c3nnc(Nc4ccc(Br)cc4)s3)c2c1,Staphylococcus epidermidis,microbial growth,ATCC12228,,MIC,190 µg/mL
CN(C)CCN(C)C(=O)c1ccc(-c2nc3ccc4[nH]ncc4c3c3c2CCCCC3)nc1,K562,"cell growth or viability, resazurin",,72 h,GI50,> 10 µM
Cc1cc(Nc2nnc(-c3n[nH]c4ccc(C)cc34)s2)cc([N+](=O)[O-])c1,Staphylococcus epidermidis,microbial growth,ATCC12228,,MIC,208 µg/mL
Cc1n[nH]c2ccc3nc(-c4ccc(C(=O)NCCN(C)C)cc4)c4c(c3c12)CCCCC4,K562,"cell growth or viability, resazurin",,72 h,GI50,2.9 µM
